Drawing on ChEMBL document CHEMBL1221204, “Spliceostatin A targets SF3b and inhibits both splicing and nuclear retention of pre-mRNA” (Nat Chem Biol, 2007), this text covers inhibition, Activity and half-life for 2 compounds.

Calls of active or inactive are those of the source.

Data set [1] deals with T1, Splicing factor 3B subunit 3 (Homo sapiens) (UniProt Q15393).
T1 sequence (whole entry): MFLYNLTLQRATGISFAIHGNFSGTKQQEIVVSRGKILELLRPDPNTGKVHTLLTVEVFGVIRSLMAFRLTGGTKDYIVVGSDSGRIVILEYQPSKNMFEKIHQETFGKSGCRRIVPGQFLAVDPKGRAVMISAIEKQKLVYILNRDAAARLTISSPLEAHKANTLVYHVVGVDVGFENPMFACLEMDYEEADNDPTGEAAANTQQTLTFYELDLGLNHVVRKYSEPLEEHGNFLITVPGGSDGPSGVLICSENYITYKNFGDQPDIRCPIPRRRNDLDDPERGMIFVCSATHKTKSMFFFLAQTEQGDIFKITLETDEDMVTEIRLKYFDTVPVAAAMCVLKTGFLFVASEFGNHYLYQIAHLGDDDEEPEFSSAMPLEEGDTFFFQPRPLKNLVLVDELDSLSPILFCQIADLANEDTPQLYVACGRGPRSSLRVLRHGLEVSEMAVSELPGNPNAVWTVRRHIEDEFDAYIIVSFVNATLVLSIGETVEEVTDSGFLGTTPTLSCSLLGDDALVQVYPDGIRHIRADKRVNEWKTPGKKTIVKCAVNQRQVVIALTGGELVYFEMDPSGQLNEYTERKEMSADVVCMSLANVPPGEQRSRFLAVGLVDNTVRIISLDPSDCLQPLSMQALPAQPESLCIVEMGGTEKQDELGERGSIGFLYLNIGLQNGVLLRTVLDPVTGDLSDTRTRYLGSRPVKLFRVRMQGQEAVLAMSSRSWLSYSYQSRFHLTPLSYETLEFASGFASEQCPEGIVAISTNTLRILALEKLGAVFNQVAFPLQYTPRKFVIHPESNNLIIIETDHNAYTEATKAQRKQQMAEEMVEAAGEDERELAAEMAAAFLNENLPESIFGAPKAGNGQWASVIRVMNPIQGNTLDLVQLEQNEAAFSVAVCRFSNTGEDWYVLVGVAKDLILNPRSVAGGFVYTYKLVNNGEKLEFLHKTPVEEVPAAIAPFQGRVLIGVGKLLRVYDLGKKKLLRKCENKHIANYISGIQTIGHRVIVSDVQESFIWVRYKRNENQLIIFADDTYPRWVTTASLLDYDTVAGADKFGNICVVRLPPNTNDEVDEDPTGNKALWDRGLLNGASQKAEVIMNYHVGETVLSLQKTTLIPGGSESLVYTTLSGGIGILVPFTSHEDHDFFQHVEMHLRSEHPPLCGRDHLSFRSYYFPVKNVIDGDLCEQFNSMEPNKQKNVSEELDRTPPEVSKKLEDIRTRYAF
In words: Binding affinity to SAP130 in human HeLa cells assessed as inhibition of beta-actin mRNA splicing at 100 ng/ml after 6 hrs by RT-PCR analysis. The format is cell-based. In short, it runs like this:
(§1)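 HeLa cells treated 6 h with 100 ng ml-1 SSA or methanol. Total RNA isolated with TRIzol and reverse transcribed with M-MLV reverse transcriptase. PCR primers designed to detect intron-containing transcripts.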

Data set [2] concerns the target T1, Splicing factor 3B subunit 3 (Homo sapiens). In words: Binding affinity to SAP130 in human HeLa cells assessed as inhibition of p27 pre-mRNA splicing between exon 1 and intron 2 at […] after 12 hrs by RT-PCR analysis. The format is cell-based.
For data set [3], the system named is SF3B1/SF3B2/SF3B3 (Homo sapiens). In words: Displacement of Ac-SSA from SF3b SAP155/SAP145/SAP130 complex in human HeLa cells by competition binding assay.
The target in data set [4] is T1, Splicing factor 3B subunit 3 (Homo sapiens). The data set is described as follows: Binding affinity to SAP130 in human HeLa cells assessed as inhibition of p27 mRNA splicing at 100 ng/ml after 6 hrs by RT-PCR analysis. The format is cell-based. A digest of the protocol: as §1
In data set [5] the test system is HeLa. In words: Induction of beta-actin expression in human HeLa cells at 100 ng/ml after 14 hrs by Western blotting. It counts as functional, cell-based. A general note: Immunoblotting shows a protein as a band on a membrane.
The test system of data set [6] is HeLa. The data set is described as follows: Induction of subcellular localization of SAP145 in SAP145-targeting siRNA-transfected human HeLa cells after 3 days. It counts as functional, cell-based.
For data set [7], the target named is T1, Splicing factor 3B subunit 3 (Homo sapiens). In words: Binding affinity to SAP130 in human HeLa cells assessed as inhibition of p27 pre-mRNA splicing between exon 1 and exon 2 at […] after 12 hrs by RT-PCR analysis. It counts as cell-based.
Data set [8] has as its system HeLa. The data set is described as follows: Induction of truncated p27 expression in SAP145-targeting siRNA-transfected human HeLa cells. It counts as functional, cell-based. A digest of the protocol: (§2)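 HeLa cells transfected with siRNA against SAP155, SAP145 or SAP130 using DharmaFECT 1. Knockdown and the truncated p27* form detected by western blotting of cell extracts.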

Data set [9] concerns the target T1, Splicing factor 3B subunit 3 (Homo sapiens). The data set is described as follows: Binding affinity to SAP130 in human HeLa cells assessed as inhibition of IkappaBalpha pre-mRNA splicing between exon 1 and exon 4 at […] after 12 hrs by RT-PCR analysis. It counts as cell-based.
For data set [10] the target is unchanged. In words: Binding affinity to SAP130 in human HeLa cells assessed as inhibition of FLAG-tagged beta globin splicing at 100 ng/ml after 12 hrs by RT-PCR analysis. The format is cell-based.
Data set [11] has as its target Cyclin-dependent kinase 2 (Homo sapiens) (UniProt P24941). The data set is described as follows: Induction of CDK2 in HEK293T cells transfected with FLAG-tagged p27 at 190 nM by Western blot analysis. The format is cell-based. The note with it: HEK-293T. In short, it runs like this: (§3)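 HEK 293T cells were transfected with pcDNA3.1, FLAG-p27 or FLAG-p27*, or were treated with MeOH, FR901464 (20, 200 nM) or SSA (190 nM). CDK2 was immunoprecipitated and its kinase activity read by autoradiography with histone H1 and (gamma-32P)ATP. Associated proteins were detected by western blotting.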

Data set [12] relates to HeLa. In words: Induction of subcellular localization of poly(A) RNA in human HeLa cells at 100 ng/ml after 3 hrs using digoxigenin-labeled oligo-Dt probe. It counts as functional, cell-based. A digest of the protocol:
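HeLa cells treated with SSA (100 ng ml-1, 3 h) or MeOH. Fixed in 3% formaldehyde 15 min; permeabilized with 0.5% Triton X-100 on ice. Hybridized at 42 °C with 3'-digoxigenin oligo-dT in 2× SSC, 20% formamide, 1 mg ml-1 tRNA, 10% dextran sulfate. Washed; detected with anti-digoxigenin then FITC anti-mouse IgG.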

Data set [13] in a line: Half life of the compound in culture medium by HPLC analysis. The format is physicochemical.
Data set [14] has as its system HeLa. The data set is described as follows: Induction of beta-tubulin expression in human HeLa cells at 100 ng/ml after 14 hrs by Western blotting. It counts as functional, cell-based.
For data set [15], the system named is HeLa. In words: Induction of truncated p27 expression in SAP130-targeting siRNA-transfected human HeLa cells. The format is functional, cell-based. A digest of the protocol: as §2
Data set [16] has as its target Cyclin-dependent kinase 2 (Homo sapiens) (UniProt P24941). In words: Induction of CDK2 in HEK293T cells transfected with FLAG-tagged truncated p27 at 190 nM by Western blot analysis. The note with it: HEK-293T. The format is cell-based. A digest of the protocol:
as §3

For data set [17], the system named is HeLa. The data set is described as follows: Induction of truncated p27 expression in SAP155-targeting siRNA-transfected human HeLa cells. The format is functional, cell-based. In short, it runs like this:
as §2

The target in data set [18] is T1, Splicing factor 3B subunit 3 (Homo sapiens). In words: Binding affinity to SAP130 assessed as inhibition of radio labeled IgM pre-mRNA splicing after 1 hr by autoradiography. A digest of the protocol: (§4)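 32P-labelled, m7G-capped in vitro-transcribed pre-mRNA substrate; beta-globin (exon 1 177 nt, intron 130 nt, exon 2 148 nt) or IgM (exon C3 154 nt, intron 107 nt, exon C4 119 nt). HeLa nuclear extract preincubated with SSA (19, 58, 95, 190 nM) or methanol for 1 h at 4 °C. Splicing then run 90 min at 30 °C in 20 µl. RNA resolved on denaturing urea-PAGE; autoradiography.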

Data set [19] has the same target. The data set is described as follows: Binding affinity to SAP130 assessed as inhibition of radio labeled beta-globin pre-mRNA splicing after 1 hr by autoradiography. In short, it runs like this:
as §4

For data set [20], the system named is HeLa. In words: Induction of subcellular localization of SC35 in human HeLa cells at 100 ng/ml after 3 hrs. It counts as functional, cell-based. A digest of the protocol: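 HeLa cells treated with SSA (100 ng ml-1, 3 h) or MeOH. Fixed in 3% formaldehyde, permeabilized with 1% Triton X-100, blocked with 5% FBS-PBS. Stained with anti-SC35 and an Alexa 488 anti-mouse secondary; fluorescence microscopy at 100×.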

Data set [21] deals with HEK-293T. The data set is described as follows: Induction of intron translation of Myc-tagged p27 gene in HEK293T cells at 100 ng/ml for 14 hrs by Western blotting. It counts as functional, cell-based. The note with it: Homo sapiens. A digest of the protocol:
(§5)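 HEK 293T cells transfected (Lipofectamine 2000) with the p27-int-HA reporter. Correct splicing yields p27-Myc; translated intron yields p27*-HA. Cells treated with or without SSA at 100 ng ml-1 for 14 h. Myc- and HA-tagged products detected by western blotting.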

Data set [22] has as its system HEK-293T. The data set is described as follows: Induction of intron translation of HA-tagged truncated p27 gene in HEK293T cells at 100 ng/ml for 14 hrs. The format is functional, cell-based. The conditions noted are these: Homo sapiens. In short, it runs like this:
as §5

For data set [23], the target named is T1, Splicing factor 3B subunit 3 (Homo sapiens). The data set is described as follows: Binding affinity to SAP130 in human HeLa cells assessed as inhibition of beta-tubulin mRNA splicing at 100 ng/ml after 6 hrs by RT-PCR analysis. It counts as cell-based. A digest of the protocol:
as §1

Data set [24] has as its system HeLa. The data set is described as follows: Induction of subcellular localization of SAP155 in SAP155-targeting siRNA-transfected human HeLa cells after 3 days. It counts as functional, cell-based.
In data set [25] the test system is HeLa. In words: Induction of p27 expression in human HeLa cells at 1 uM after 24 hrs by Western blotting. The format is functional, cell-based. A digest of the protocol: (§6)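 HeLa S3 cells were grown in DMEM with 10% heat-inactivated FBS and treated for 24 h. Cells were sonicated in ice-cold pH 7.5 HEPES IP buffer with protease inhibitors. Extracts were separated by SDS-PAGE, blotted to PVDF and probed with anti-p16, anti-p21 and anti-p27 antibodies, with chemiluminescent detection.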

Data set [26] concerns HeLa. The data set is described as follows: Induction of p21 expression in human HeLa cells at 1 uM after 24 hrs by Western blotting. The format is functional, cell-based. In short, it runs like this: as §6
The subject of data set [27] is HeLa. The data set is described as follows: Induction of p16 expression in human HeLa cells at 1 uM after 24 hrs by Western blotting. It counts as functional, cell-based. In short, it runs like this: as §6

Regarding `CO[C@]1(C)C[C@@]2(CO2)[C@H](O)[C@@H](/C=C/C(C)=C/C[C@@H]2O[C@H](C)[C@H](NC(=O)/C=C\[C@H](C)OC(C)=O)C[C@@H]2C)O1`, the inhibition entry in data set [1], in data set [4], in [18] and in data set [23] was “Active” in each case. The outcome (in [2]; in data set [3]; in the data set on HeLa [5]; with HeLa [6]; in data set [7]; in the data set with HeLa [8]) was Active. Besides, the result (in data set [9]; in data set [10]; with HeLa [12]; in the data set with HeLa [14]; with HeLa [15]; with HeLa [17]) was Active. Moreover, the result in the data set with HeLa [20], with HEK-293T [21], in the data set with HEK-293T [22] and in the data set with HeLa [24] was Active. The outcome in [11] and in [16] was inactive. Also, the half-life in data set [13] came out at 6 min. The Activity result in data set [19] was “Dose-dependent effect”.
With `CC(/C=C/C(=O)NO)=C\[C@@H](C)C(=O)c1ccc(N(C)C)cc1`, the result in the data set on HeLa [25], in the data set with HeLa [26] and in the data set with HeLa [27] was Active.

What is called half-life is the time needed for the level to fall by half in the phase considered. Low readings indicate fast loss, high ones slow loss.
